Measured values reported in ChEMBL document CHEMBL1140779, “Trisubstituted 1,2,4-triazoles as ligands for the ghrelin receptor: on the significance of the orientation and substitution at position 3” (Bioorg Med Chem Lett, 2008).

Key:
[1] = molecular target: T1, Growth hormone secretagogue receptor type 1 (Homo sapiens, UniProt Q92847); test: Agonist activity at human GHSR1a receptor expressed in CHO cells assessed as intracellular calcium mobilization at 10 uM relative to ghrelin; assay type: functional, cell-based
T1 sequence (Q92847 whole entry): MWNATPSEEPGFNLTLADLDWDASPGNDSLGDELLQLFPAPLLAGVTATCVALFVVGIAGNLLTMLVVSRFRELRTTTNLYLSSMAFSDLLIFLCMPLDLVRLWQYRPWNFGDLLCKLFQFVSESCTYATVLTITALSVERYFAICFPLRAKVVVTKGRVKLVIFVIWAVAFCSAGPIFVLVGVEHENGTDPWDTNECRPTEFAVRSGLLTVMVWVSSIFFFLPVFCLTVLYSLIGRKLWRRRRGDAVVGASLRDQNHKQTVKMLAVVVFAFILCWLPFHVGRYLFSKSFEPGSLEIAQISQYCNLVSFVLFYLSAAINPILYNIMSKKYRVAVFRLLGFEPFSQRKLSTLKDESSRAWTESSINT
Summary of the method: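 Transiently electroporated hGHS-R1a CHO cells loaded with Fluo-4AM; compound at 10 µM, triplicate, at least 2 independent experiments; fluorescence rise (485/525 nm, 60 s read) compared with buffer-only basal; maximal output taken as that of 0.1 µM ghrelin.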

[2] = molecular target: T1, Growth hormone secretagogue receptor type 1; test: Displacement of [125I]His9-ghrelin from human GHSR1a receptor expressed in LLC PK1 cells; assay type: cell-based
[3] = molecular target: T1, Growth hormone secretagogue receptor type 1; test: Antagonist activity at human GHSR1a receptor expressed in CHO cells assessed as reduction of ghrelin-induced intracellular calcium mobilization; assay type: functional, cell-based
[4] = molecular target: T1, Growth hormone secretagogue receptor type 1; test: Antagonist activity at human GHSR1a receptor expressed in CHO cells assessed as intracellular calcium mobilization
[5] = molecular target: T1, Growth hormone secretagogue receptor type 1; test: Agonist activity at human GHSR1a receptor expressed in CHO cells assessed as intracellular calcium mobilization; assay type: functional, cell-based

| SMILES | Activity [1] [%] | IC50 [2] [nM] | IC50 [3] [nM] | Kb [3] [nM] | Kb [4] [nM] | EC50 [5] [nM] |
| --- | --- | --- | --- | --- | --- | --- |
| COc1ccc(Cn2c(CCc3c[nH]c4ccccc34)nnc2[C@@H](Cc2c[nH]c3ccccc23)NC(=O)C(C)(C)N)c(OC)c1 | 0 | – | 620 | – | – | – |
| COc1ccc(Cn2c(Cc3ccccc3)nnc2[C@H](Cc2c[nH]c3ccccc23)NC(=O)C(C)(C)N)cc1 | 5 | > 1000 | – | – | – | – |
| COc1ccc(Cn2c(CCc3c[nH]c4ccccc34)nnc2[C@H](Cc2c[nH]c3ccccc23)NC(=O)[C@@H]2CCCN2)cc1 | 0 | 650 | – | – | 440 | – |
| COc1ccc(Cn2c(CCc3ccccc3)nnc2[C@H](Cc2c[nH]c3ccccc23)NC(=O)C(C)(C)N)c(OC)c1 | 4 | 450 | – | – | – | – |
| COc1ccc(Cn2c(CCCc3ccccc3)nnc2[C@@H](Cc2c[nH]c3ccccc23)NC(=O)C(C)(C)N)cc1 | 0 | – | 600 | – | – | – |
| COc1ccc(Cn2c(CCc3ccccc3)nnc2[C@@H](Cc2c[nH]c3ccccc23)NC(=O)C(C)(C)N)cc1 | 2 | – | 275 | – | – | – |
| COc1ccc(Cn2c(CCc3c[nH]c4ccccc34)nnc2[C@@H](Cc2c[nH]c3ccccc23)NC(=O)c2ccccn2)cc1 | 0 | 8 | – | – | – | – |
| COc1ccc(Cn2c(CCc3c[nH]c4ccccc34)nnc2[C@H](Cc2c[nH]c3ccccc23)NC(=O)C2CCOCC2)cc1 | 0 | 1300 | – | – | – | 24 |
| COc1ccc(Cn2c(CCc3c[nH]c4ccccc34)nnc2[C@@H](CC(=O)OCc2ccccc2)NC(=O)C(C)(C)N)cc1 | 5 | 450 | – | – | – | – |
| COc1ccc(Cn2c(Cc3ccccc3)nnc2[C@@H](Cc2ccccc2)NC(=O)C(C)(C)N)cc1 | 6 | > 1000 | – | – | – | – |
| COc1ccc(Cn2c(CCc3c[nH]c4ccccc34)nnc2[C@@H](Cc2c[nH]c3ccccc23)NC(=O)C2CCOCC2)cc1 | 2 | 45 | – | – | – | 24 |

The remaining lines, values ahead:

| Activity [1] [%] | IC50 [2] [nM] | IC50 [3] [nM] | Kb [3] [nM] | Kb [4] [nM] | EC50 [5] [nM] | SMILES |
| --- | --- | --- | --- | --- | --- | --- |
| 0 | > 1000 | – | – | – | – | COc1ccc(Cn2c(CCc3ccccc3)nnc2[C@H](Cc2c[nH]c3ccccc23)NC(=O)C(C)(C)N)cc1 |
| 6 | 200 | – | – | – | – | COc1ccc(Cn2c(CCc3c[nH]c4ccccc34)nnc2[C@@H](Cc2ccccc2)NC(=O)C(C)(C)N)cc1 |
| 9 | – | 870 | 19 | – | – | COc1ccc(Cn2c(Cc3ccccc3)nnc2[C@@H](Cc2c[nH]c3ccccc23)NC(=O)C(C)(C)N)cc1 |
| 0 | – | – | – | – | – | COc1ccc(Cn2c(Cc3ccccc3)nnc2[C@@H](Cc2c[nH]c3ccccc23)NC(=O)C(C)(C)N)c(OC)c1 |
| 31 | 140 | – | – | – | – | COc1ccc(Cn2c(CCc3c[nH]c4ccccc34)nnc2[C@H](Cc2c[nH]c3ccccc23)NC(=O)C(C)(C)N)cc1 |
| 4 | – | 3200 | 69 | – | – | COc1ccc(Cn2c(CCc3c[nH]c4ccccc34)nnc2[C@H](Cc2c[nH]c3ccccc23)NC(=O)C(C)(C)N)c(OC)c1 |
| 100 | 7 | – | – | – | 32 | COc1ccc(Cn2c(CCc3c[nH]c4ccccc34)nnc2[C@H](Cc2c[nH]c3ccccc23)NC(=O)C2CCNCC2)cc1 |
| – | – | – | – | 6 | – | COc1ccc(Cn2c(CCc3c[nH]c4ccccc34)nnc2[C@@H](Cc2c[nH]c3ccccc23)NC(=O)[C@@H]2CCCN2)cc1 |
| – | – | 190 | – | – | – | COc1ccc(Cn2c(CCc3c[nH]c4ccccc34)nnc2[C@@H](Cc2c[nH]c3ccccc23)NC(=O)C(C)(C)N)cc1 |
| 17 | > 1000 | – | – | – | – | COc1ccc(Cn2c(CCCc3ccccc3)nnc2[C@H](Cc2c[nH]c3ccccc23)NC(=O)C(C)(C)N)cc1 |
| 0 | 800 | – | – | – | – | COc1ccc(Cn2c(CCc3c[nH]c4ccccc34)nnc2[C@@H](COCc2ccccc2)NC(=O)C(C)(C)N)cc1 |
| 11 | > 1000 | – | – | – | – | COc1ccc(Cn2c(Cc3ccccc3)nnc2[C@H](Cc2c[nH]c3ccccc23)NC(=O)C(C)(C)N)c(OC)c1 |
| 0 | – | 800 | – | – | – | COc1ccc(Cn2c(CCc3ccccc3)nnc2[C@@H](Cc2c[nH]c3ccccc23)NC(=O)C(C)(C)N)c(OC)c1 |
